How the values were obtained:
[1] = target: Muscarinic acetylcholine receptor M4 (Homo sapiens) (UniProt P08173); test: Inhibition of human muscarinic M4 receptor at 10 uM
How it was run: (§1)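 Outsourced broad receptor-screening panel of 78 targets, each tested at a single 10 uM concentration; read-out is percent inhibition. Detailed conditions are given only in the Supporting Information.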

[2] = target: Delta-type opioid receptor (Homo sapiens) (UniProt P41143); test: Inhibition of human delta opioid receptor at 10 uM by radioligand binding assay; how it was run: as §1
[3] = target: P2X2/P2X3 heterotrimeric receptor (Homo sapiens, UniProt P56373+Q9UBL9); test: Inhibition of P2X2/3R (unknown origin); type: protein-complex assay
How it was run: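 Selectivity at other P2X receptor subtypes, read as IC50 in a FLIPR Ca2+ flux assay.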

[4] = target: Muscarinic acetylcholine receptor M5 (Homo sapiens) (UniProt P08912); test: Inhibition of human muscarinic M5 receptor at 10 uM; how it was run: as §1
Rattus norvegicus = species: Rattus norvegicus; test: Inhibition of rat GABA receptor at 10 uM by radioligand binding assay; how it was run: as §1

Chain of Delta-type opioid receptor (Homo sapiens) (P41143 whole entry): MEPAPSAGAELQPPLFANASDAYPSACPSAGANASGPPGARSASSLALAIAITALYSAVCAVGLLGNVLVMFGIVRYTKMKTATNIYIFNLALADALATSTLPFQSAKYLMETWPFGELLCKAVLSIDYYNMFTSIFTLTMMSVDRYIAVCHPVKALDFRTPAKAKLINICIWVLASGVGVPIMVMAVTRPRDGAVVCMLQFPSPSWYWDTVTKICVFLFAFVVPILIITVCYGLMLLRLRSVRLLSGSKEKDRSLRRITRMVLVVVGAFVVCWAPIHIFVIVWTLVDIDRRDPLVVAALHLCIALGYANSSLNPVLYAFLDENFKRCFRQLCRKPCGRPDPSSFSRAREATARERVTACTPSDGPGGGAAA
Chain of P2X2/P2X3 heterotrimeric receptor (Q9UBL9 whole entry): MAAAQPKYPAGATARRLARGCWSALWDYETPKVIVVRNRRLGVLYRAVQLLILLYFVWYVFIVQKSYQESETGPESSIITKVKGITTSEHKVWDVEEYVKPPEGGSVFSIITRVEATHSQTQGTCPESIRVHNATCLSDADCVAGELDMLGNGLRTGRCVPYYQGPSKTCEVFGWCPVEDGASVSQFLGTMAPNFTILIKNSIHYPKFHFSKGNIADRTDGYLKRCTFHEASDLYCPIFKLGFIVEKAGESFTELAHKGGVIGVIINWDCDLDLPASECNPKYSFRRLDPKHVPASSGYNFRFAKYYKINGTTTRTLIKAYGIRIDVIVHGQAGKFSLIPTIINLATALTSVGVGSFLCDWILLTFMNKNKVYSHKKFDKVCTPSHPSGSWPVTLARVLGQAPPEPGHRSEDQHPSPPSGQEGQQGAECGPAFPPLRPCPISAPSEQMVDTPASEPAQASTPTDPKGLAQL
Chain of P2X2/P2X3 heterotrimeric receptor (P56373 whole entry): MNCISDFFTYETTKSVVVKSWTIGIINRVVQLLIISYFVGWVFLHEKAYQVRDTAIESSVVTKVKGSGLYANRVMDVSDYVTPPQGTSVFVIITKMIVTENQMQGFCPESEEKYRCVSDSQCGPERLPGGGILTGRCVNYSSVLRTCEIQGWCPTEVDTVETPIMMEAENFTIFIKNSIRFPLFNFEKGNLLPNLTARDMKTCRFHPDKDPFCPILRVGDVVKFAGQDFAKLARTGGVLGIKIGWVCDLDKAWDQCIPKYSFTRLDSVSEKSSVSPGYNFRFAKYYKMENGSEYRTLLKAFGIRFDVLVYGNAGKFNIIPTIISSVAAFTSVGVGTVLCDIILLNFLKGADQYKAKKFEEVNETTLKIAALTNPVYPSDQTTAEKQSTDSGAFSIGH
Chain of Muscarinic acetylcholine receptor M5 (Homo sapiens) (P08912 whole entry): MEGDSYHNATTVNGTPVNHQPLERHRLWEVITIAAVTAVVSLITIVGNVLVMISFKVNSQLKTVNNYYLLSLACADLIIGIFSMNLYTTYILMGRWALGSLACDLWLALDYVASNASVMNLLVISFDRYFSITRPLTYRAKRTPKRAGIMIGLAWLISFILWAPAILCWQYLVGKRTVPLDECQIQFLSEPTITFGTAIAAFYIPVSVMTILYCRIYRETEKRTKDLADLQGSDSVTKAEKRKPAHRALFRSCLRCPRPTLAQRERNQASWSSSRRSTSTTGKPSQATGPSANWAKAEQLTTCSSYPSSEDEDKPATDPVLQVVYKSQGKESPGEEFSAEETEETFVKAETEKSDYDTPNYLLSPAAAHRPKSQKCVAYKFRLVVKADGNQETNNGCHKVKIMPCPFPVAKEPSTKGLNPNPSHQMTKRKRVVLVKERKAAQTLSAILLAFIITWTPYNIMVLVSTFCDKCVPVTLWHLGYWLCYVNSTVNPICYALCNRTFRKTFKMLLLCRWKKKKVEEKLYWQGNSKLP
Chain of Muscarinic acetylcholine receptor M4 (Homo sapiens) (P08173 whole entry): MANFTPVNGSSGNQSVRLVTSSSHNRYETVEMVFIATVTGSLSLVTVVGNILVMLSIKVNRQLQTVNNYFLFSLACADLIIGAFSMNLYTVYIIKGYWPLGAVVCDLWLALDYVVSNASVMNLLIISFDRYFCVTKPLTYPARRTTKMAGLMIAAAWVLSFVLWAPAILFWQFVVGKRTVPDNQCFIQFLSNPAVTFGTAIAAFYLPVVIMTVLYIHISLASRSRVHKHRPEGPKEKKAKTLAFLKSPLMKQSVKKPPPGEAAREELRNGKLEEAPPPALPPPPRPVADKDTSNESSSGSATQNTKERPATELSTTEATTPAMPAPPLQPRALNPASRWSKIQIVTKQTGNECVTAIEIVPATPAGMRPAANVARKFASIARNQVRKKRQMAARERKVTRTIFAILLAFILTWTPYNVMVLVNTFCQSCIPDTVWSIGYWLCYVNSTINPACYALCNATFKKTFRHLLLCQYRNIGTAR

inhibition [1]: < 30% | inhibition [2]: < 30% | IC50 [3]: > 10 µM | inhibition [4]: < 30% | inhibition (Rattus norvegicus): < 30%
SMILES: Cc1cc(Cl)c(OCCO)cc1NC(=O)C1=CNC(=O)C[C@H]1c1ccc(F)cc1
